Assay results from article PMC8246815 (Clinical Pharmacology in Drug Development, 2020).
Read-outs that look alike come from different tables or passages of the source.

Assays:
VMAT2 = details: cited from earlier work
[1] = format: in vivo, human; details: for Total (α+β)-HTBZ AUC0-t / Total (α+β)-HTBZ AUCinf / Total (α+β)-HTBZ Cmax / Total (α+β)-HTBZ T1/2 / α-HTBZ AUC0-t / α-HTBZ AUCinf / α-HTBZ Cmax / β-HTBZ AUC0-t / β-HTBZ AUCinf / β-HTBZ Cmax / β-HTBZ T1/2 / Total (α+β)-HTBZ Tmax / α-HTBZ Tmax / β-HTBZ Tmax: deutetrabenazine 15 mg single dose; for Total (α+β)-HTBZ AUC0-t / Total (α+β)-HTBZ AUCinf / Total (α+β)-HTBZ Cmax / Total (α+β)-HTBZ T1/2 / α-HTBZ AUC0-t / α-HTBZ AUCinf / α-HTBZ Cmax / β-HTBZ AUC0-t / β-HTBZ AUCinf / β-HTBZ Cmax / β-HTBZ T1/2: mean (CV%); for Total (α+β)-HTBZ Tmax / α-HTBZ Tmax / β-HTBZ Tmax: median (range); for Plasma concentrations of the parent compound: single administration of 15 mg deutetrabenazine or 25 mg tetrabenazine tablets, LLOQ 0.100 ng/mL
Outline: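 Randomised crossover in 25 healthy subjects, five periods over 17 days, all in clinic. Single oral dose: 15 mg of each of two test-compound tablet formulations, fed or fasted, or 25 mg non-deuterated reference fasted. Fasted means an overnight fast of ≥10 h; fed means an FDA-definition high-fat (50% calories), 800–1000 calorie meal. Plasma dihydro metabolites sampled predose and over 72 h; values below LLOQ set to LLOQ where flanked by measurable ones. Non-compartmental AUC and Cmax; ANOVA on ln values (subject, period, treatment); back-transformed geometric mean ratios with 90% CI.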

[2] = Study AUS-SD-809-CTP-07 part 2: single and repeated; format: in vivo, human; details: for α-HTBZ Cmin / (α+β)-HTBZ Cmin / β-HTBZ Cmin: steady state, mean (CV%); for α-HTBZ Cmin: 0-12 h; for Linear regression model slope (zero intercept) / Power regression model α (parameter = α × dose^β) / Power regression model β (exponent of dose): deutetrabenazine fed
Outline: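 Two groups of 12 healthy subjects over 20 days; the second group dosed ≥7 days after the first. Test compound given at 7.5, 15 and 22.5 mg after a standard meal; non-deuterated reference 25 mg fasted. Single doses on days 1 and 4, ≥72 h apart, with full plasma profiles. Dosing every 12 h from day 7 for 3.5 days, with predose troughs used to confirm steady state. Cmin taken as the minimum over 0–12 h. Power (parameter = α × dose^β) and zero-intercept linear regressions fitted to single-dose AUCinf, steady-state AUC0-12 and Cmax.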

[3] = format: in vivo, human
Outline: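 Healthy subjects given 18 mg test compound after a standard meal or after a high-fat meal. For the dose-proportionality arms, doses of 6, 12, 18 and 24 mg were given with a standard meal and compared as dose-normalised parameters. Plasma dihydro metabolites analysed by non-compartmental Cmax, AUC0-t and AUCinf. ANOVA on ln values; geometric mean ratios with 90% CI, back-transformed.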

[4] = Safety assessments, study AUS-SD-809-CTP-07; format: in vivo, human; details: for Serious AEs: healthy volunteers; for Laboratory parameters, vital signs and physical examination: single or multiple doses
Outline: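 Healthy subjects, single 15 mg dose in part 1 and single or repeated 7.5–22.5 mg doses in part 2. Adverse-event monitoring, physical examination, vital signs, standard 12-lead ECG, PHQ-9, C-SSRS and laboratory tests repeated throughout, including 72 h after each dose in part 1. For preliminary QTc assessment, triplicate digital 12-lead ECGs recorded on part 2 dosing days 1 and 4.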

[5] = test system: chorea associated with Huntington's disease; details: cited from earlier work
tardive dyskinesia = details: cited from earlier work
[6] = test system: chorea in patients with HD; details: 12 weeks; cited from earlier work
[7] = LS geometric mean ratio deutetrabenazine 15 mg fed / tetrabenazine 25 mg fasted
[8] = deutetrabenazine 15 mg high-fat/high-calorie meal versus fasted
[9] = deutetrabenazine 15 mg, high-fat/high-calorie meal
[10] = deutetrabenazine 7.5 mg twice daily fed
[11] = deutetrabenazine 15 mg twice daily fed
[12] = deutetrabenazine 22.5 mg twice daily fed
[13] = total (α+β)-HTBZ AUC0-12 (steady state)
[14] = total (α+β)-HTBZ AUCinf (single dose)
[15] = deutetrabenazine 18 mg high-fat/high-calorie meal versus standard meal
[16] = deutetrabenazine 18 mg, high-fat/high-calorie meal
[17] = deutetrabenazine 18 mg, standard meal

α‐dihydrotetrabenazine [α‐HTBZ]
Inhibition of VMAT2 (VMAT2): potent inhibitors

COc1cc2c(cc1OC)[C@H]1C[C@H](O)[C@H](CC(C)C)CN1CC2 [β‐HTBZ, β‐dihydrotetrabenazine]
Inhibition of VMAT2 (VMAT2): potent inhibitors

[2H]C([2H])([2H])Oc1cc2c(cc1OC([2H])([2H])[2H])C1CC(=O)C(CC(C)C)CN1CC2 (stereo not shown) [Deutetrabenazine]
Total (α+β)-HTBZ AUC0-t % ratio (90%CI) [1, 7]: 126.6 (115.8‐138.4) % | Total (α+β)-HTBZ AUCinf % ratio (90%CI) [1, 7]: 127.7 (116.7‐139.6) % | Total (α+β)-HTBZ Cmax % ratio (90%CI) [1, 7]: 51.4 (46.0‐57.4) % | α-HTBZ AUCinf % ratio (90%CI) [1, 7]: 129.7 (118.1‐142.5) % | α-HTBZ Cmax % ratio (90%CI) [1, 7]: 49.3 (44.5‐54.7) % | β-HTBZ AUC0-t % ratio (90%CI) [1, 7]: 117.0 (104.5‐131.1) % | β-HTBZ AUCinf % ratio (90%CI) [1, 7]: 119.9 (105.5‐136.2) % | β-HTBZ Cmax % ratio (90%CI) [1, 7]: 55.3 (47.7‐64.2) % | Increase of AUCinf of (α+β)-HTBZ with food ([1]; deutetrabenazine 15 mg high-fat meal vs fasted): about 11% | Total (α+β)-HTBZ AUC0-t % ratio [1, 8]: 111.5% | Total (α+β)-HTBZ AUCinf % ratio [1, 8]: 110.6% | Total (α+β)-HTBZ Cmax % ratio [1, 8]: 149.7% | Total (α+β)-HTBZ T1/2 % ratio [1, 8]: 75.3% | Total (α+β)-HTBZ AUC0-t ([1]; fasted): 263 (45) ng·h/mL | Total (α+β)-HTBZ AUCinf ([1]; fasted): 273 (45) ng·h/mL | Total (α+β)-HTBZ Cmax ([1]; fasted): 22.5 (36) ng/mL | Total (α+β)-HTBZ T1/2 ([1]; fasted): 9.4 (25) h | α-HTBZ AUC0-t ([1]; fasted): 185 (25) ng·h/mL | α-HTBZ AUCinf ([1]; fasted): 196 (24) ng·h/mL | α-HTBZ Cmax ([1]; fasted): 14.2(34) ng/mL | β-HTBZ AUC0-t ([1]; fasted): 74.2 (108) ng·h/mL | β-HTBZ AUCinf ([1]; fasted): 81.4 (105) ng·h/mL | β-HTBZ Cmax ([1]; fasted): 8.43 (48) ng/mL | β-HTBZ T1/2 ([1]; fasted): 6.6 (56) h | Total (α+β)-HTBZ Tmax ([1]; fasted): 2.3 (1.0‐8.0) h | α-HTBZ Tmax ([1]; fasted): 2.5 (1.0‐8.0) h | β-HTBZ Tmax ([1]; fasted): 2.5 (1.0‐8.0) h | Total (α+β)-HTBZ AUC0-t ([1]; fed (high-fat meal)): 296 (48) ng·h/mL | Total (α+β)-HTBZ AUCinf ([1]; fed (high-fat meal)): 305 (46) ng·h/mL | Total (α+β)-HTBZ Cmax ([1]; fed (high-fat meal)): 33.3 (33) ng/mL | Total (α+β)-HTBZ T1/2 ([1]; fed (high-fat meal)): 7.0 (23) h | α-HTBZ AUC0-t ([1]; fed (high-fat meal)): 207 (30) ng·h/mL | α-HTBZ AUCinf ([1]; fed (high-fat meal)): 217 (29) ng·h/mL | α-HTBZ Cmax ([1]; fed (high-fat meal)): 20.8 (27) ng/mL | β-HTBZ AUC0-t ([1]; fed (high-fat meal)): 85.6 (102) ng·h/mL | β-HTBZ AUCinf ([1]; fed (high-fat meal)): 102 (92) ng·h/mL | β-HTBZ Cmax ([1]; fed (high-fat meal)): 12.7 (50) ng/mL | β-HTBZ T1/2 ([1]; fed (high-fat meal)): 4.6 (63) h | Total (α+β)-HTBZ Tmax ([1]; fed (high-fat meal)): 6.0 (1.5‐8.0) h | α-HTBZ Tmax ([1]; fed (high-fat meal)): 6.0 (1.0‐8.0) h | β-HTBZ Tmax ([1]; fed (high-fat meal)): 6.0 (1.5‐8.0) h | Total (α+β)-HTBZ AUC0-t, LS mean ([1]; deutetrabenazine 15 mg, fasted): 244.6 ng·h/mL | Total (α+β)-HTBZ AUCinf, LS mean ([1]; deutetrabenazine 15 mg, fasted): 254.9 ng·h/mL | Total (α+β)-HTBZ Cmax, LS mean ([1]; deutetrabenazine 15 mg, fasted): 21.2 ng/mL | Total (α+β)-HTBZ AUC0-t, LS mean [1, 9]: 272.8 ng·h/mL | Total (α+β)-HTBZ AUCinf, LS mean [1, 9]: 282.0 ng·h/mL | Total (α+β)-HTBZ Cmax, LS mean [1, 9]: 31.7 ng/mL | Total (α+β)-HTBZ T1/2, LS mean [1, 9]: 6.8 h | Effect of food on exposure to total (α+β)-HTBZ, as measured by AUC ([1]; deutetrabenazine fed vs fasted): no effect | Plasma concentrations of the parent compound [1]: near or at the LLOQ | α-HTBZ Cmin [2, 10]: 7.2 (41) ng/mL | (α+β)-HTBZ Cmin [2, 10]: 10.1 (48) ng/mL | β-HTBZ Cmin [2, 10]: 2.8 (71) ng/mL | α-HTBZ Cmin [2, 11]: 15.6 (37) ng/mL | (α+β)-HTBZ Cmin [2, 11]: 21.1 (41) ng/mL | β-HTBZ Cmin [2, 11]: 5.5 (54) ng/mL | α-HTBZ Cmin [2, 12]: 26.3 (40) ng/mL | (α+β)-HTBZ Cmin [2, 12]: 39.5 (59) ng/mL | β-HTBZ Cmin [2, 12]: 13.1 (102) ng/mL | Exposure to β-HTBZ relative to α-HTBZ ([2]; single-dose and repeated deutetrabenazine administration): approximately one‐third | Linear regression model slope (zero intercept) [2, 13]: 32.4 | Power regression model α (parameter = α × dose^β) [2, 13]: 17.8 | Power regression model β (exponent of dose) [2, 13]: 1.2 | Linear regression model slope (zero intercept) [2, 14]: 26.9 | Power regression model α (parameter = α × dose^β) [2, 14]: 17.0 | Power regression model β (exponent of dose) [2, 14]: 1.1 | Total (α+β)-HTBZ AUC0-t % ratio [3, 15]: 107.0% | Total (α+β)-HTBZ AUCinf % ratio [3, 15]: 106.4% | Total (α+β)-HTBZ Cmax % ratio [3, 15]: 104.2% | Total (α+β)-HTBZ T1/2 % ratio [3, 15]: 101.8% | Total (α+β)-HTBZ AUC0-t, LS mean [3, 16]: 408 ng·h/mL | Total (α+β)-HTBZ AUCinf, LS mean [3, 16]: 419 ng·h/mL | Total (α+β)-HTBZ Cmax, LS mean [3, 16]: 48.4 ng/mL | Total (α+β)-HTBZ AUC0-t, LS mean [3, 17]: 382 ng·h/mL | Total (α+β)-HTBZ AUCinf, LS mean [3, 17]: 394 ng·h/mL | Total (α+β)-HTBZ Cmax, LS mean [3, 17]: 46.5 ng/mL | Total (α+β)-HTBZ T1/2, LS mean [3, 17]: 9.7 h | Serious AEs [4]: No serious AEs | Most frequent AEs reported as possibly drug related ([4]; in vivo): Somnolence and headache | Subjects with change from predose in QTc of >30 milliseconds ([4]; in vivo): No subject | Subjects with postdose QTc > 450 milliseconds ([4]; in vivo): No subject | Tolerability ([4]; single 15 mg (part 1) and single/repeated 7.5-22.5 mg (part 2)): well tolerated | Laboratory parameters, vital signs and physical examination [4]: no clinically significant abnormalities | Mean difference in total maximal chorea score compared with placebo treatment [5]: −2.5 unit | Mean Unified Huntington's Disease Rating Scale total maximal chorea score ([5]; weeks 9-12, twice a day, baseline 12.1): 7.7 | Change in the Abnormal Involuntary Movement Scale scores (tardive dyskinesia): significantly reduced TD

COc1cc2c(cc1OC)C1CC(=O)C(CC(C)C)CN1CC2 (stereo not shown) [Tetrabenazine, reference compound]
Plasma concentrations of the parent compound [1]: near or at the LLOQ | Serious AEs [4]: One serious AE of vessel puncture‐site reaction | Subjects with change from predose in QTc of >30 milliseconds ([4]; in vivo): No subject | Subjects with postdose QTc > 450 milliseconds ([4]; in vivo): No subject | Laboratory parameters, vital signs and physical examination [4]: no clinically significant abnormalities | Chorea severity compared with placebo-treated patients [6]: significantly reduced chorea severity
